In ChEMBL document CHEMBL5223168, “Using Imidazo[2,1-b][1,3,4]thiadiazol Skeleton to Design and Synthesize Novel MNK Inhibitors” (ACS Med Chem Lett, 2023):
The source made the active and inactive calls. No cut-off for these calls is given here.

Columns and labels:
[1] = tested on: MAP kinase-interacting kinase MNK1/2 (Homo sapiens); test: Inhibition of MNK in human MDA-MB-231 cells assessed as inhibition of eIF4E phosphorylation at 3 uM incubated for 2 hrs by Western blot analysis
[2] = tested on: MAP kinase-interacting kinase MNK1/2 (Homo sapiens); test: Inhibition of MNK in human A549 cells assessed as reduction in MCP-1 level at 1 to 10 uM incubated for 48 hrs by ELISA; details: dose 1-10 µM
[3] = tested on: MAP kinase-interacting kinase MNK1/2 (Homo sapiens); test: Inhibition of MNK in human NCI-H1299 cells assessed as inhibition of eIF4E phosphorylation at 3 uM incubated for 2 hrs by Western blot analysis
[4] = tested on: MAP kinase-interacting kinase MNK1/2 (Homo sapiens); test: Inhibition of MNK in human U-937 cells assessed as inhibition of eIF4E phosphorylation at 10 uM incubated for 2 hrs by Western blot analysis
[5] = species: Homo sapiens; test: Inhibition of QIK (unknown origin) at 3 uM in presence of ATP by kinase assay
How it was run: (§1)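 Single-point kinase profiling: inhibitor tested at 3 μM against a panel of 60 kinases from different families, activity presented as heatmap.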

[6] = Oral bioavailability in mouse at 50 mg/kg and 25 mg/kg, iv and measured upto 24 hrs; type: ADME, organism-based; details: in vivo
[7] = Half life in mouse at 50 mg/kg, po and measured upto 24 hrs; type: ADME, organism-based; details: in vivo
[8] = Tmax in mouse at 25 mg/kg, iv and measured upto 24 hrs; type: ADME, organism-based; details: in vivo
[9] = tested on: MDA-MB-231; test: Downregulation of MMP-3 in human MDA-MB-231 cells at 5 uM incubated for 24 hrs by Western blot anlaysis; type: functional, cell-based
How it was run: (§2)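 A549 and MDA-MB-231 cells treated 24 h with 5 μM; lysates resolved by SDS-PAGE and immunoblotted for cyclin B1, cyclin D3 and MMP-3.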

[10] = tested on: A549; test: Induction of cell cycle arrest in human A549 cells assessed as decrease in cyclin D3 level at 5 uM incubated for 24 hrs by Western blot analysis; type: functional, cell-based
How it was run: as §2

[11] = target: Mitogen-activated protein kinase 8 (Homo sapiens) (UniProt P45983); test: Inhibition of JNK1 (unknown origin) at 3 uM in presence of ATP by kinase assay
[12] = target: Dual specificity protein kinase CLK1 (Homo sapiens) (UniProt P49759); test: Inhibition of CLK1 (unknown origin) at 3 uM in presence of ATP by kinase assay
[13] = tested on: A549; test: Downregulation of MMP-3 in human A549 cells at 5 uM incubated for 24 hrs by Western blot anlaysis; type: functional, cell-based
How it was run: as §2

[14] = tested on: A549; test: Induction of cell cycle arrest in human A549 cells assessed as accumulation of cells at G0/G1 phase at 5 uM incubated for 16 hrs by propidium iodide staining based flow cytometry (Rvb=75.4%); type: functional
[15] = Cmax in mouse at 50 mg/kg, po and measured upto 24 hrs; type: ADME, organism-based; parameters: dose 50 mg/kg, time < 24 hrs, route po; details: in vivo
[16] = tested on: MAP kinase-interacting kinase MNK1/2 (Mus musculus); test: Inhibition of MNK in wild type mouse MEF cells assessed as inhibition of eIF4E phosphorylation at 3 uM incubated for 2 hrs by Western blot analysis
[17] = tested on: MAP kinase-interacting kinase MNK1/2 (Homo sapiens); test: Inhibition of MNK in human A549 cells assessed as reduction in IL-8 level at 1 to 10 uM incubated for 48 hrs by ELISA; details: dose 1-10 µM
[18] = target: mTORC2 (Homo sapiens) (UniProt P42345+Q6R327+Q9BVC4+Q9BPZ7); test: Inhibition of mTORC2 in human LNCaP C4-2B cells assessed as inhibition of phosphorylation of AKT at Ser473 at 5 uM incubated for 2 hrs by Western blot analysis; type: cell-based
How it was run: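 C4-2B prostate cancer cells treated with inhibitor; lysates probed by Western blot for p-eIF4E, p-S6K (Thr389), p-rpS6 (Ser240/244) and p-AKT (Ser473).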

[19] = tested on: MAP kinase-interacting kinase MNK1/2 (Homo sapiens); test: Inhibition of MNK in human NCI-H446 cells assessed as inhibition of eIF4E phosphorylation at 3 uM incubated for 2 hrs by Western blot analysis
[20] = Apparent volume of distribution in mouse at 25 mg/kg, iv and measured upto 24 hrs; type: ADME, organism-based; details: in vivo, read-out: Vz
[21] = target: T1, MAP kinase-interacting serine/threonine-protein kinase 2 (Homo sapiens, UniProt Q9HBH9); test: Inhibition of MNK2 (unknown origin) incubated for 60 mins using CREB as substrate in presence of ATP by LANCE Ultra kinase assay
Target sequence in this assay (Q9HBH9 whole entry): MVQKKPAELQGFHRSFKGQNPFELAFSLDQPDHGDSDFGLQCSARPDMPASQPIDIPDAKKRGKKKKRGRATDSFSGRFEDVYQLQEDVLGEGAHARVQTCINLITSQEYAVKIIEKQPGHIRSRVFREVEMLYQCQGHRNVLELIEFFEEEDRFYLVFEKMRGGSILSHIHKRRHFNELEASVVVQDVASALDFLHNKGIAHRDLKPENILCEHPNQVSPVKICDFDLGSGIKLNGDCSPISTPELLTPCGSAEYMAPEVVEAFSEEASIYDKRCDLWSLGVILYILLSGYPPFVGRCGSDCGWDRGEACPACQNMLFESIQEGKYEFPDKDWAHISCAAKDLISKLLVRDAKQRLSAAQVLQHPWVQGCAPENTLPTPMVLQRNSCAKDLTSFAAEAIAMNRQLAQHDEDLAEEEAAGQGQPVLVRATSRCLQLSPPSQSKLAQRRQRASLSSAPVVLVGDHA

[22] = tested on: A549; test: Induction of cell cycle arrest in human A549 cells assessed as accumulation of cells at S phase at 5 uM incubated for 8 hrs by propidium iodide staining based flow cytometry (Rvb=1.7%); type: functional
[23] = tested on: MV4-11; test: Induction of cell cycle arrest in human MV4-11 cells assessed as decrease in cyclin B1 level at 3 uM incubated for 24 hrs by Western blot analysis
[24] = Toxicity in BALB/C nude mouse xenografted with human A549 cells assessed as body weight loss at 75 to 150 mg/kg, po QD for 14 days; type: organism-based; details: in vivo, 336 h, dose 75-150 mg/kg, time 14 day
How it was run: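 A549 xenografts in nude mice dosed orally once daily at 75 or 150 mg/kg for 14 days; body weight monitored for tolerability, irinotecan 3 mg/kg as positive control group.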

[25] = target: T1, MAP kinase-interacting serine/threonine-protein kinase 2; test: Inhibition of MNK2 (unknown origin) at 3 uM in presence of ATP by kinase assay
How it was run: as §1
Target sequence in this assay (Q9HBH9 whole entry, looked up): as the sequence (Q9HBH9 whole entry) above

[26] = tested on: A549; test: Induction of cell cycle arrest in human A549 cells assessed as accumulation of cells at S phase at 5 uM incubated for 16 hrs by propidium iodide staining based flow cytometry (Rvb=12.8%); type: functional
[27] = AUC (0-t) in mouse at 50 mg/kg, po and measured upto 24 hrs; type: ADME, organism-based; parameters: dose 50 mg/kg, time < 24 hrs, route po; details: in vivo
[28] = tested on: 3T3-L1; test: Inhibition of MNK in mouse 3T3-L1 cells assessed as inhibition of eIF4E phosphorylation at 5 uM incubated for 2 hrs by Western blot analysis; type: cell-based
How it was run: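 Mouse 3T3-L1 cells exposed to compound at 5 μM for 2 h; lysates resolved by SDS-PAGE and immunoblotted for phospho-eIF4E. Reference MNK inhibitor run in parallel at 1 μM.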

[29] = tested on: A549; test: Induction of cell cycle arrest in human A549 cells assessed as accumulation of cells at G0/G1 phase at 5 uM incubated for 20 hrs by propidium iodide staining based flow cytometry (Rvb=70.9%); type: functional
[30] = tested on: MAP kinase-interacting kinase MNK1/2 (Homo sapiens); test: Inhibition of MNK in human PC-3 cells assessed as inhibition of eIF4E phosphorylation at 3 uM incubated for 2 hrs by Western blot analysis

Mitogen-activated protein kinase 8 (Homo sapiens), sequence (P45983 whole entry): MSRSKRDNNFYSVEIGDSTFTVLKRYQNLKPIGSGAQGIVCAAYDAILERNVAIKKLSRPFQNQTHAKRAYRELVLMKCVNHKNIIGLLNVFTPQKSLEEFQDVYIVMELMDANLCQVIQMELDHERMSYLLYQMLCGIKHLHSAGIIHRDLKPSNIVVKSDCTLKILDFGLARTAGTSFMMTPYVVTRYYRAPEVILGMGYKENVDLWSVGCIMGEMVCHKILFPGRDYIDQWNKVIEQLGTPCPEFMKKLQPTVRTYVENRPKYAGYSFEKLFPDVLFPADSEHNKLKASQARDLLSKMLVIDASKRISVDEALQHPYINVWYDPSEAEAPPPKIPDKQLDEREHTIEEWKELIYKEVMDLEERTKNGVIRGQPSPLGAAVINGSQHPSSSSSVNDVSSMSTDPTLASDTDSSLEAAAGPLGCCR
Dual specificity protein kinase CLK1 (Homo sapiens), sequence (P49759 whole entry, looked up): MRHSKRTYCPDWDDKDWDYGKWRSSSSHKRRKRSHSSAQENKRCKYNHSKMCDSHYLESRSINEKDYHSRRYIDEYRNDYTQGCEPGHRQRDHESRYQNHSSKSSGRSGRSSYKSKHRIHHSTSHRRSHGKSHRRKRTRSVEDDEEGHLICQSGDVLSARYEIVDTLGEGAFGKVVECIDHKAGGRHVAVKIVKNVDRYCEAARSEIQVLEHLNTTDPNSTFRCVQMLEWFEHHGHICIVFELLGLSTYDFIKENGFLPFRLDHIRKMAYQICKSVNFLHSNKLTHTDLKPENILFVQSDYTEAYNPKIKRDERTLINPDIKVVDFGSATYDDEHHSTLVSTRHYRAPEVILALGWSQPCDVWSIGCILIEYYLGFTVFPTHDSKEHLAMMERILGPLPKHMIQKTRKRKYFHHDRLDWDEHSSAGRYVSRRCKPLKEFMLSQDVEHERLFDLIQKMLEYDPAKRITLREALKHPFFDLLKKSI

CN1CCN(C(=O)c2ccc(-c3nn4c(-c5ccc(C#N)cc5)cnc4s3)cc2)CC1
inhibition [1]: Active | inhibition [2]: Active | inhibition [3]: Active | inhibition [4]: Active | inhibition [5]: Active | bioavailability [6]: 60.9% | half-life [7]: 4.42 h | Tmax [8]: 4.8 min | Activity [9]: Active | Activity [10]: Active | inhibition [11]: Active | inhibition [12]: Active | Activity [13]: Active | Activity [14]: 89.6% | Cmax [15]: 17200 ng/mL | inhibition [16]: Active | inhibition [17]: Active | inhibition [18]: inactive | inhibition [19]: Active | Vd [20]: 1.52 L/kg | IC50 [21]: 8.6 nM | Activity [22]: 2.7% | Activity [23]: Active | Activity [24]: < 10% | inhibition [25]: 100% | Activity [26]: 5.2% | AUC(0-t) at 24 h [27]: 98500 ng·h/mL | inhibition [28]: Active | Activity [29]: 91.4% | inhibition [30]: Active
